Common to all, as to type: functional
The subject of assay [1] is Haemophilus influenzae. The assay can be described thus: Antibacterial activity against Haemophilus influenzae Rd by broth microdilution method. Summed up: (§1)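 MICs were determined by broth dilution following CLSI guidelines (approved standard M7-A7). The agents were rifampin, cefdinir and fosfomycin. Strains were routinely grown on chocolate II agar or in brain heart infusion broth with 2% defibrinated, lysed horse blood plus 15 μg/ml β-NAD+.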
On the technique in general: Dilution methods test growth across graded concentrations, often in twofold steps.

The test system of assay [2] is Haemophilus influenzae. The experiment in a line: Antibacterial activity against rifampin and cefdinir-resistant Haemophilus influenzae RdRIF/MSC06647 mutant by broth microdilution method. Summed up: as §1
Assay [3] concerns Haemophilus influenzae. The experiment in a line: Antibacterial activity against rifampin and cefdinir-resistant Haemophilus influenzae RdRIF/MSC06651 mutant by broth microdilution method. Summed up: as §1
Assay [4] concerns Haemophilus influenzae. The experiment in a line: Antibacterial activity against rifampin and cefdinir-resistant Haemophilus influenzae RdRIF/MSC06663 mutant by broth microdilution method. Summed up: as §1
The test system of assay [5] is Haemophilus influenzae. The experiment in a line: Antibacterial activity against Haemophilus influenzae MSC06647 by broth microdilution method. Summed up:
as §1

The test system of assay [6] is Haemophilus influenzae. The experiment in a line: Antibacterial activity against Haemophilus influenzae MSC06651 by broth microdilution method. Summed up:
as §1

Assay [7] deals with Haemophilus influenzae. The experiment in a line: Antibacterial activity against Haemophilus influenzae MSC06663 by broth microdilution method. Summed up: as §1
Assay [8] deals with Haemophilus influenzae. The experiment in a line: Antibacterial activity against rifampin-resistant Haemophilus influenzae RdRIF by broth microdilution method. A digest of the protocol:
as §1

Assay [9] deals with Aggregatibacter aphrophilus. The assay can be described thus: Antibacterial activity against Haemophilus aphrophilus ATCC 33389 by broth microdilution method.
For assay [10], the system named is Aggregatibacter aphrophilus. The assay can be described thus: Antibacterial activity against Haemophilus paraphrophilus ATCC 29241 by broth microdilution method.
The next assay deals with Aggregatibacter segnis. The assay can be described thus: Antibacterial activity against Haemophilus segnis ATCC 33393 by broth microdilution method.
Assay [11] has as its system Haemophilus parahaemolyticus. The experiment in a line: Antibacterial activity against Haemophilus parahaemolyticus ATCC 10014 by broth microdilution method.
Assay [12] relates to Haemophilus paraphrohaemolyticus. The assay can be described thus: Antibacterial activity against Haemophilus paraphrohaemolyticus ATCC 29237 by broth microdilution method.
Assay [13] relates to Haemophilus influenzae. The experiment in a line: Antibacterial activity against Haemophilus influenzae MSC02070 by broth microdilution method. A digest of the protocol:
as §1

Assay [14] has as its system Haemophilus influenzae. The assay can be described thus: Antibacterial activity against Haemophilus influenzae MSC01869 by broth microdilution method. Summed up: as §1
The subject of assay [15] is Haemophilus influenzae. The assay can be described thus: Antibacterial activity against Haemophilus influenzae MSC01400 by broth microdilution method. A digest of the protocol: as §1
In assay [16] the test system is Haemophilus influenzae. The assay can be described thus: Antibacterial activity against Haemophilus influenzae MSC01855 by broth microdilution method. A digest of the protocol: as §1
In assay [17] the test system is Haemophilus influenzae. The assay can be described thus: Antibacterial activity against Haemophilus influenzae MSC07237 by broth microdilution method. Summed up: as §1
Assay [18] relates to Haemophilus influenzae. The assay can be described thus: Antibacterial activity against Haemophilus influenzae MSC02104 by broth microdilution method.
In assay [19] the test system is Haemophilus influenzae. The assay can be described thus: Antibacterial activity against Haemophilus influenzae MSC02149 by broth microdilution method. Summed up: as §1
Assay [20] concerns Haemophilus influenzae. The assay can be described thus: Antibacterial activity against Haemophilus influenzae MSC02022 by broth microdilution method. Summed up: as §1
Assay [21] has as its system Haemophilus influenzae. The assay can be described thus: Antibacterial activity against Haemophilus influenzae MSC01363 by broth microdilution method. A digest of the protocol:
as §1

Assay [22] has as its system Haemophilus influenzae. The experiment in a line: Antibacterial activity against Haemophilus influenzae MSC01432 by broth microdilution method. A digest of the protocol:
as §1

The test system of assay [23] is Haemophilus influenzae. The experiment in a line: Antibacterial activity against Haemophilus influenzae MSC07169 by broth microdilution method. A digest of the protocol:
as §1

Assay [24] has as its system Haemophilus influenzae. The experiment in a line: Antibacterial activity against Haemophilus influenzae MSC07771 by broth microdilution method. Summed up:
as §1

For assay [25], the system named is Haemophilus haemolyticus. The experiment in a line: Antibacterial activity against Haemophilus haemolyticus MSC07286 by broth microdilution method.
The test system of assay [26] is Haemophilus haemolyticus. The assay can be described thus: Antibacterial activity against Haemophilus haemolyticus ATCC 33390 by broth microdilution method.
Assay [27] has as its system Haemophilus parainfluenzae. The assay can be described thus: Antibacterial activity against Haemophilus parainfluenzae ATCC 33392 by broth microdilution method.

Each structure is given as a SMILES string. In brackets after ≈: the same amount, converted by molar mass.

For `C[C@@H]1O[C@@H]1P(=O)(O)O` [FOSFOMYCIN], the MIC stood at 2 µg/mL (≈ 14.5 µM) against Haemophilus influenzae [1]; 2 µg/mL (≈ 14.5 µM) in the assay on Haemophilus influenzae [2]; 1 µg/mL (≈ 7.24 µM) with Haemophilus influenzae [3]; 2 µg/mL (≈ 14.5 µM) in the assay with Haemophilus influenzae [4]; 0.12 µg/mL (≈ 0.869 µM) in the assay with Haemophilus influenzae [5]; 256 µg/mL (≈ 1850 µM) in the assay with Haemophilus influenzae [6]. The results for the MIC against Haemophilus influenzae [7] and against Haemophilus influenzae [8] were 0.06 µg/mL (≈ 0.435 µM) and 2 µg/mL (≈ 14.5 µM), respectively.

On to `C=CC1=C(C(=O)O)N2C(=O)[C@@H](NC(=O)/C(=N\O)c3csc(N)n3)[C@H]2SC1` [CEFDINIR], for which the MIC was determined as 0.12 µg/mL (≈ 0.303 µM) in assay [9]; 0.06 µg/mL (≈ 0.152 µM) in [10]; 0.06 µg/mL (≈ 0.152 µM) with Aggregatibacter segnis; 0.016 µg/mL (≈ 0.0405 µM) in assay [11]; 0.016 µg/mL (≈ 0.0405 µM) in assay [12]; 0.25 µg/mL (≈ 0.632 µM) in the assay with Haemophilus influenzae [1]. The MIC was 2 µg/mL (≈ 5.06 µM) with Haemophilus influenzae [2]; 8 µg/mL (≈ 20.2 µM) with Haemophilus influenzae [3]; 8 µg/mL (≈ 20.2 µM) in the assay with Haemophilus influenzae [4]; 8 µg/mL (≈ 20.2 µM) against Haemophilus influenzae [13]; 8 µg/mL (≈ 20.2 µM) against Haemophilus influenzae [14]; 8 µg/mL (≈ 20.2 µM) in the assay on Haemophilus influenzae [15]. The MIC turned out to be 8 µg/mL (≈ 20.2 µM) against Haemophilus influenzae [16]; 16 µg/mL (≈ 40.5 µM) with Haemophilus influenzae [17]; 16 µg/mL (≈ 40.5 µM) against Haemophilus influenzae [18]; 16 µg/mL (≈ 40.5 µM) against Haemophilus influenzae [19]; 2 µg/mL (≈ 5.06 µM) with Haemophilus influenzae [20]; 1 µg/mL (≈ 2.53 µM) with Haemophilus influenzae [21]. The MIC is 2 µg/mL (≈ 5.06 µM) in the assay on Haemophilus influenzae [22]; 1 µg/mL (≈ 2.53 µM) in the assay on Haemophilus influenzae [5]; 8 µg/mL (≈ 20.2 µM) with Haemophilus influenzae [6]; 2 µg/mL (≈ 5.06 µM) in the assay on Haemophilus influenzae [7]; 0.25 µg/mL (≈ 0.632 µM) in the assay on Haemophilus influenzae [8]; 1 µg/mL (≈ 2.53 µM) in the assay with Haemophilus influenzae [23]. Further, the MIC against Haemophilus influenzae [24] came to 1 µg/mL (≈ 2.53 µM); in the assay on Haemophilus haemolyticus [25], 2 µg/mL (≈ 5.06 µM); in the assay on Haemophilus haemolyticus [26] it was 0.12 µg/mL (≈ 0.303 µM); in [27] it was 0.12 µg/mL (≈ 0.303 µM).

As to `CO[C@H]1/C=C/O[C@@]2(C)Oc3c(C)c(O)c4c(O)c(c(/C=N/N5CCN(C)CC5)c(O)c4c3C2=O)NC(=O)/C(C)=C\C=C\[C@H](C)[C@H](O)[C@@H](C)[C@@H](O)[C@@H](C)[C@H](OC(C)=O)[C@@H]1C` [RIFAMPIN], the MIC is 0.5 µg/mL (≈ 0.608 µM) in the assay with Haemophilus influenzae [1]; over 128 µg/mL against Haemophilus influenzae [2]; over 128 µg/mL with Haemophilus influenzae [3]; over 128 µg/mL in the assay with Haemophilus influenzae [4]; 0.25 µg/mL (≈ 0.304 µM) against Haemophilus influenzae [5]; 0.5 µg/mL (≈ 0.608 µM) in the assay on Haemophilus influenzae [6]. The MIC was 0.5 µg/mL (≈ 0.608 µM) in the assay with Haemophilus influenzae [7] and over 128 µg/mL against Haemophilus influenzae [8].

As to `CC1(C)S[C@@H]2[C@H](NC(=O)[C@H](N)c3ccccc3)C(=O)N2[C@H]1C(=O)O` [AMPICILLIN], the MIC in assay [9] amounted to 0.5 µg/mL (≈ 1.43 µM); in [10], 0.25 µg/mL (≈ 0.715 µM); in the assay on Aggregatibacter segnis, 0.5 µg/mL (≈ 1.43 µM); in assay [11] it was 0.25 µg/mL (≈ 0.715 µM); in assay [12], 0.25 µg/mL (≈ 0.715 µM); in the assay with Haemophilus influenzae [13], 8 µg/mL (≈ 22.9 µM). In addition, the MIC is over 64 µg/mL in the assay on Haemophilus influenzae [14]; 8 µg/mL (≈ 22.9 µM) in the assay with Haemophilus influenzae [15]; 4 µg/mL (≈ 11.4 µM) in the assay on Haemophilus influenzae [16]; 4 µg/mL (≈ 11.4 µM) against Haemophilus influenzae [17]; over 64 µg/mL in the assay with Haemophilus influenzae [18]; 8 µg/mL (≈ 22.9 µM) with Haemophilus influenzae [19]. Further, the MIC against Haemophilus influenzae [20] came to 1 µg/mL (≈ 2.86 µM); in the assay on Haemophilus influenzae [21] it was 2 µg/mL (≈ 5.72 µM); against Haemophilus influenzae [22], 1 µg/mL (≈ 2.86 µM); against Haemophilus influenzae [5], 2 µg/mL (≈ 5.72 µM); against Haemophilus influenzae [6], 2 µg/mL (≈ 5.72 µM); in the assay on Haemophilus influenzae [7] it was 1 µg/mL (≈ 2.86 µM). For the same molecule, the MIC against Haemophilus influenzae [8] came to 0.25 µg/mL (≈ 0.715 µM); against Haemophilus influenzae [23] it was 1 µg/mL (≈ 2.86 µM); against Haemophilus influenzae [24], 2 µg/mL (≈ 5.72 µM); in the assay with Haemophilus haemolyticus [25], 2 µg/mL (≈ 5.72 µM); with Haemophilus haemolyticus [26], 0.5 µg/mL (≈ 1.43 µM); in [27], 0.5 µg/mL (≈ 1.43 µM).

The values are drawn from ChEMBL document CHEMBL1145480, “Horizontal gene transfer of ftsI, encoding penicillin-binding protein 3, in Haemophilus influenzae” (2007).
